Experimental data taken from ChEMBL document CHEMBL4130485, “Inhibitors of Yellow Fever Virus replication based on 1,3,5-triphenyl-4,5-dihydropyrazole scaffold: Design, synthesis and antiviral evaluation” (Eur J Med Chem, 2017).
pEC50: −log10 of the molar value.

How the values were obtained:
[1] = Cytotoxicity against bovine MDBK cells assessed as decrease in cell viability after 72 hrs by MTT assay; format: cell-based, Bos taurus; settings: cattle
Outline: (§1)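 Uninfected MDBK (6×10^5 cells/mL, 10% horse serum) or BHK (1×10^6 cells/mL, 10% FBS) cells in MEM-Earle with serial compound dilutions at 37 °C, 5% CO2, run in parallel with the antiviral assays. Viability read by MTT after 72 h. CC50 by linear regression; mean of three determinations.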

[2] = tested on: Enterovirus C; experiment: Antiviral activity against Enterovirus C Sabin […] infected in African green monkey Vero 76 cells assessed as protection against virus-induced cytopathic effect after 2 days by crystal violet staining-based plaque reduction assay; format: functional, organism-based; settings: Vero 76, 48 h
[3] = tested on: Vesicular stomatitis Indiana virus; experiment: Antiviral activity against Vesicular stomatitis virus Indiana ATCC VR 158 infected in African green monkey Vero 76 cells assessed as protection against virus-induced cytopathic effect after 2 days by crystal violet staining-based plaque reduction assay; format: functional, organism-based; settings: ATCC VR 158, Vero 76, 48 h
[4] = Cytotoxicity against human MT4 cells assessed as decrease in cell viability after 96 hrs by MTT assay; format: cell-based
Outline: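 Exponentially growing MT-4 cells seeded at 1×10^5 cells/mL in RPMI-1640 with 10% FBS and incubated with serial compound dilutions at 37 °C, 5% CO2. Viability read by MTT after 96 h. CC50 by linear regression versus untreated controls.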

[5] = Cytotoxicity against African green monkey Vero 76 cells assessed as decrease in cell viability after 48 to 96 hrs by MTT assay; format: cell-based; settings: chlorocebus sabaeus
Outline: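 Vero 76 cells seeded at 5×10^5 cells/mL in D-MEM with 10% FBS and incubated with serial compound dilutions at 37 °C, 5% CO2. Viability read by MTT after 48–96 h. CC50 by linear regression versus untreated controls.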

[6] = tested on: Yellow fever virus; experiment: Potency index, ratio of azauridine EC50 to compound EC50 for Yellow fever virus 17D vaccine (Stamaril Pasteur J07B01); format: functional
[7] = tested on: dengue virus type 2; experiment: Antiviral activity against Dengue virus type 2 clinical isolate infected in golden hamster BHK21 cells assessed as protection against virus-induced cytopathic effect after 3 to 4 days by MTT assay; format: functional, organism-based; settings: BHK-21
Outline: (§2)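 BHK-21 cells (MDBK for BVDV) seeded at 5×10^4 (BHK) or 3×10^4 (MDBK) cells/well and grown overnight to confluence. Infected at m.o.i. 0.01 in maintenance MEM-Earle with 0.5% inactivated FBS. Serial compound dilutions added 2 h later (final 100, 20, 4, 0.8 µM; DMSO ≤0.1%). Viability read by MTT after 3–4 days at 37 °C. EC50 obtained by linear regression against untreated controls; mean of three determinations.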

[8] = tested on: Yellow fever virus; experiment: Antiviral activity against Yellow fever virus 17D vaccine (Stamaril Pasteur J07B01) infected in golden hamster BHK21 cells assessed as protection against virus-induced cytopathic effect after 3 to 4 days by MTT assay; format: functional, organism-based; settings: BHK-21; outline: as §2
[9] = Antiviral activity against Human enterovirus B Faulkner ATCC VR 185 infected in African green monkey Vero 76 cells assessed as protection against virus-induced cytopathic effect after 3 days by crystal violet staining-based plaque reduction assay; format: functional, cell-based; settings: Faulkner ATCC VR 185, Vero 76, 72 h
[10] = tested on: Human immunodeficiency virus 1; experiment: Antiviral activity against HIV1 3B infected in human MT4 cells assessed as protection against virus-induced cytopathic effect after 4 days by MTT assay; format: functional, organism-based; settings: Human immunodeficiency virus 1, 3B, MT4, 96 h
Outline: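 MT-4 cells (1×10^4/well) in RPMI with serial compound dilutions, infected with 100 CCID50 HIV-1 (m.o.i. 0.01). Viability read by MTT after 4 days at 37 °C. EC50 for 50% protection from cytopathicity obtained by linear regression versus untreated controls; mean of three determinations.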

[11] = tested on: Human alphaherpesvirus 1; experiment: Antiviral activity against Human herpesvirus 1 KOS ATCC VR 1493 infected in African green monkey Vero 76 cells assessed as protection against virus-induced cytopathic effect after 3 days by crystal violet staining-based plaque reduction assay; format: functional, organism-based; settings: Human alphaherpesvirus 1, KOS, Vero 76, 72 h
[12] = Selectivity index, ratio of CC50 for golden hamster BHK21 cells to EC50 for Yellow fever virus 17D; format: toxicity; settings: read-out: Ratio CC50/EC50
Outline: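 Selectivity index calculated as BHK-21 CC50 divided by YFV EC50, both from MTT assays.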

[13] = tested on: Vaccinia virus; experiment: Antiviral activity against Vaccinia virus Lister ATCC VR 1549 infected in African green monkey Vero 76 cells assessed as protection against virus-induced cytopathic effect after 3 days by crystal violet staining-based plaque reduction assay; format: functional, organism-based; settings: Orthopoxvirus vaccinia, ATCC VR 1549, Vero 76, 72 h
[14] = Cytotoxicity against golden hamster BHK21 cells assessed as decrease in cell viability after 72 hrs by MTT assay; format: cell-based, Mesocricetus auratus, BHK-21; outline: as §1
[15] = tested on: Bovine viral diarrhea virus 1; experiment: Antiviral activity against Bovine viral diarrhea virus NADL ATCC VR 534 infected in bovine MDBK cells assessed as protection against virus-induced cytopathic effect after 3 to 4 days by MTT assay; format: functional, organism-based, Bovine viral diarrhea virus 1-NADL; settings: Bovine viral diarrhea virus isolates and strains, ATCC VR 534, MDBK; outline: as §2
[16] = tested on: Human orthopneumovirus; experiment: Antiviral activity against Human respiratory syncytial virus A2 ATCC VR 1540 infected in African green monkey Vero 76 cells assessed as protection against virus-induced cytopathic effect after 5 days by crystal violet staining-based plaque reduction assay; format: functional, organism-based; settings: ATCC VR 1540, Vero 76, 120 h
[17] = tested on: Mammalian orthoreovirus 1; experiment: Antiviral activity against Reovirus 1 infected in golden hamster BHK21 cells assessed as protection against virus-induced cytopathic effect after 3 to 4 days by MTT assay; format: functional, organism-based; settings: Mammalian orthoreovirus 1, BHK-21; outline: as §2
[18] = tested on: West Nile virus; experiment: Antiviral activity against West Nile virus clinical isolate infected in golden hamster BHK21 cells assessed as protection against virus-induced cytopathic effect after 3 to 4 days by MTT assay; format: functional, organism-based; settings: BHK-21; outline: as §2

| Structure (SMILES) | CC50 at 72 h [1] [µM] | pEC50 [2] | pEC50 [3] | CC50 at 96 h [4] [µM] | CC50 [5] [µM] | Ratio EC50 [6] | pEC50 [7] | pEC50 [8] | pEC50 [9] | pEC50 [10] | pEC50 [11] | selectivity ratio [12] | pEC50 [13] | CC50 at 72 h [14] [µM] | pEC50 [15] | pEC50 [16] | pEC50 [17] | pEC50 [18] |
| --- | --- | --- | --- | --- | --- | --- | --- | --- | --- | --- | --- | --- | --- | --- | --- | --- | --- | --- |
| NS(=O)(=O)c1ccc(N2N=C(c3ccccc3)CC2c2ccc(F)cc2)cc1 (stereo unspecified) | 18 | < 4.64 | < 4.64 | 45 | 23 | 10 | < 4.89 | 5.59 | < 4.64 | < 4.35 | < 4.64 | 5 | < 4.64 | 12 to 13 | < 4.74 | < 4.64 | < 4.92 | < 4.89 |
| Cc1ccccc1C1CC(c2ccc(OCc3ccccc3)cc2)=NN1c1ccc(S(N)(=O)=O)cc1 (stereo unspecified) | > 100 | < 4.00 | < 4.00 | ≥ 100 | 100 | 10 | < 4.66 | 5.74 | < 4.00 | < 4.00 | < 4.00 | 12.2 | < 4.00 | 20 to 22 | < 4.00 | < 4.00 | < 4.70 | < 4.66 |
| C[C@@]1(O)[C@H](O)[C@@H](CO)O[C@H]1n1cnc2c(=O)[nH]c(N)nc21 [2'-B-METHYL-GUANOSINE] |  |  |  |  |  |  | 5.77 |  |  |  |  |  |  |  |  |  |  | 6.10 |
| Nc1nc2c(ncn2COCCO)c(=O)[nH]1 [ACYCLOVIR] |  |  |  |  | > 100 |  |  |  |  |  | 5.74 |  |  |  |  |  |  |  |
| Cc1ccc(C2CC(c3ccccc3)=NN2c2ccc(S(N)(=O)=O)cc2)cc1 (stereo unspecified) | 32 | < 4.70 | < 4.70 | 40 | 20 | 10 | < 5.10 | 5.66 | < 4.70 | < 4.40 | < 4.70 | 3.6 | < 4.70 | 7 to 8 | < 4.49 | < 4.70 | < 5.15 | < 5.10 |
| NS(=O)(=O)c1ccc(N2N=C(c3ccc(Oc4ccccc4)cc3)CC2c2ccc(Cl)cc2)cc1 (stereo unspecified) | 19 | < 4.06 | < 4.06 | 9 | 88 | 10 | < 5.10 | 5.72 | < 4.06 | < 5.05 | < 4.06 | 4.2 | < 4.06 | 7 to 8 | < 4.72 | < 4.06 | < 5.15 | < 5.10 |
| NS(=O)(=O)c1ccc(N2N=C(c3ccccc3)CC2c2ccc(Cl)cc2)cc1 (stereo unspecified) | 11 | < 4.68 | < 4.68 | 36 | 21 | 10 |  | < 4.49 | < 4.68 | < 4.44 | < 4.68 |  | < 4.68 | 32 | < 4.96 | < 4.68 | < 4.49 |  |
